Data from ChEMBL document CHEMBL1121890, “Synthesis and antimetastatic properties of steroeoisomeric trycylic bis(dioxopiperazine) analogues in a B16 melanoma model” (1981).
Several values for one entry are separate records, joined by “and”; a condition that tells them apart may be missing. Equal entries are not always repeated.

Experiments:
Assay type in all cases: functional, Mus musculus
B16-F10 [1] = experiment: Effect of 100 uM on B16-F10 melanoma cells (experiment 2)
Outline: (§1)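 B16-F10 cells, cultured in vitro for no more than 10 passages, were exposed for 24 h to drug made up as a 1000 μM Me₂SO stock and diluted in medium. Controls were Me₂SO or saline. Cells were scraped, washed and set at 5 × 10⁵/mL in Hanks BSS, and 0.2 mL was given iv by tail vein to male C57Bl/6J mice aged 6–8 weeks. Black lung nodules were counted at 14 days, mean ± SD, ANOVA/Newman–Keuls.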

B16-F10 [2] = experiment: Effect of 20 uM on B16-F10 melanoma cells (experiment 2); outline: as §1
B16-F10 [3] = experiment: Effect of 2 uM on B16-F10 melanoma cells (experiment 2); outline: as §1
B16-F10 [4] = experiment: Effect of 100 uM on B16-F10 melanoma cells (experiment 1); outline: as §1
B16-F10 [5] = experiment: Effect of 2 uM on B16-F10 melanoma cells (experiment 1); outline: as §1
B16-F10 [6] = experiment: Effect of 20 uM on B16-F10 melanoma cells (experiment 1); outline: as §1

SMILES	Mean no. of lung colonies (B16-F10 [1])	Mean no. of lung colonies (B16-F10 [2])	Mean no. of lung colonies (B16-F10 [3])	Mean no. of lung colonies (B16-F10 [4])	Mean no. of lung colonies (B16-F10 [5])	Mean no. of lung colonies (B16-F10 [6])
O=C1CN2CCN3CC(=O)NC(=O)[C@H]3C2C(=O)N1 (some centres not stated)	118.9	96.1	52.1	–	–	–
COC(=O)CN1CCN2CC(=O)NC(=O)[C@@H]2[C@@H]1C(N)=O	56.7	101.3	86.2	–	–	–
CCOC(=O)CN1CCN(CC(=O)OCC)[C@H]2C(=O)NC(=O)[C@H]21	–	–	–	142.5	159.7	160.7
CCOC(=O)COC(=O)[C@H]1[C@@H](C(N)=O)N(CC(=O)OCC)CCN1CC(=O)OCC	–	–	–	37.1	33.2	43.4
O=C1CN2CCN3CC(=O)NC(=O)[C@@H]3C2C(=O)N1 (some centres not stated)	–	50.1 and 50.2	39.1	65.7	29.1	23.3
